Data on five molecules can be found in ChEMBL document CHEMBL4325891 (Eur J Med Chem, 2019).

Active and inactive are the calls of the source. No cut-off for these calls is given here. Where a SMILES comes first, the peptide text is derived from it. The star is where a group is joined. Doxorubicin(Traut) = COc1cccc2c1C(=O)c1c(O)c3c(c(O)c1C2=O)C[C@@](O)(C(=O)CO)C[C@@H]3O[C@H]1C[C@H](NC(=N)CCCS*)[C@H](O)[C@H](C)O1; βAla = NCCC(=O)O

Data set [1] has as its system HT-1080. The experiment in a line: Inhibition of cell proliferation in human HT1080 cells at 5 uM after 24 hrs by MTT or MTS assay relative to control. It counts as functional. The conditions noted are these: for inhibition at 5 µM: HT-1080, 24 h. The procedure, abridged:
(§1)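 Seeding was 5000 cells/well for HEK-293, SKOV-3 and HT-1080, and 50,000 for CCRF-CEM, 24 h before dosing. CCRF-CEM was grown in RPMI and the others in EMEM with 10% FBS. Compounds were given at 5 μM for 24 or 72 h at 37 °C, with water/0.025% DMSO as negative control. Adherent lines received fresh medium before adding MTT (595 nm) or MTS (490 nm). Background-corrected OD is expressed as percent of control; triplicate runs.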

Data set [2] deals with CCRF-CEM. As to the kind of experiment: Inhibition of cell proliferation in human CCRF-CEM cells at 5 uM after 24 hrs by MTT or MTS assay relative to control. It counts as functional. Put shortly: as §1
For data set [3], the system named is CCRF-CEM. The experiment in a line: Inhibition of cell proliferation in human CCRF-CEM cells at 5 uM after 72 hrs by MTT or MTS assay relative to control. It counts as functional. Put shortly: as §1
Data set [4] can be described thus: Drug uptake in human HT1080 cells at 50 uM after 3 hrs by flow cytometry. The following applies: ht-1080, 3 h. It counts as ADME, cell-based.
A short description of data set [5]: Drug uptake in human SKOV3 cells at 50 uM after 3 hrs by flow cytometry. The data set is classed as ADME, cell-based. The conditions noted are these: sk-ov-3, 3 h.
The nature of data set [6]: Drug uptake in human HT1080 cells nucleus at 5 uM after 1 to 24 hrs by DAPI staining based fluorescence microscopic method. It counts as ADME, subcellular. The following applies: ht-1080, 5 µM. The procedure, abridged: (§2)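 1×10^4 cells per chamber were allowed to attach and then cultured overnight. Compounds were added at 5 μM final in fresh medium for 1 h or 24 h, with untreated cells as control. Cells were then washed with DPBS and fixed in 4% paraformaldehyde for 30 min.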

Data set [7] in a line: Drug uptake in human MDA-MB-468 cells nucleus at 5 uM after 1 to 24 hrs by DAPI staining based fluorescence microscopic method. It counts as ADME, subcellular. The conditions noted are these: mda-mb-468, 5 µM. Put shortly: as §2
A short description of data set [8]: Drug uptake in human MCF7 cells nucleus at 5 uM after 1 to 24 hrs by DAPI staining based fluorescence microscopic method. The data set is classed as ADME, subcellular. The conditions noted are these: mcf7, 5 µM. Put shortly: as §2
The nature of data set [9]: Drug uptake in human SKOV3 cells nucleus at 5 uM after 1 to 24 hrs by DAPI staining based fluorescence microscopic method. It counts as ADME, subcellular. The conditions noted are these: sk-ov-3, 5 µM. The procedure, abridged:
as §2

Data set [10] can be described thus: Cytotoxicity against mouse C2C12 cells assessed as cell viability at 5 uM after 72 hrs by MTT assay relative to control. The following applies: read-out: Activity. It counts as cell-based. Put shortly:
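C2C12 mouse myoblasts grown in DMEM with 10% FBS, seeded at 10,000 cells/well 24 h before dosing. Compound exposure for 72 h at 37 °C, then MTT read-out. Viability expressed relative to untreated control, set at 100%. Run in triplicate.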

The subject of data set [11] is C2C12. The experiment in a line: Induction of ROS generation in mouse C2C12 cells at 0.5 uM after 72 hrs by H2DCFDA staining based flow cytometry relative to control. The data set is classed as cell-based. The following applies: c2c12, 72 h.
The test system of data set [12] is C2C12. As to the kind of experiment: Induction of FeCl2-mediated ROS generation in mouse C2C12 cells at 0.5 uM after 72 hrs by H2DCFDA staining based flow cytometry relative to control. The following applies: c2c12, 72 h. The data set is classed as cell-based. Put shortly: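 C2C12 cells were seeded in DMEM with 10% FBS and cultured 24 h. They were then incubated 72 h in serum-free DMEM with 10 μM Fe²⁺ (FeCl₂), with or without compound at 0.5 μM. Cells were harvested and stained with 10 μM H₂DCFDA in HBSS for 30 min at 37 °C before flow cytometry. The mean signal of 5000 cells is expressed as fold of control; experiments were done twice.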

A short description of data set [13]: Inhibition of cell proliferation in HEK293 cells at 5 uM after 24 hrs by MTT or MTS assay relative to control. The data set is classed as cell-based. The conditions noted are these: human.
Data set [14] has as its system SK-OV-3. The experiment in a line: Inhibition of cell proliferation in human SKOV3 cells at 5 uM after 24 hrs by MTT or MTS assay relative to control. It counts as functional. The conditions noted are these: SK-OV-3, 24 h.
Data set [15] relates to HT-1080. As to the kind of experiment: Inhibition of cell proliferation in human HT1080 cells at 5 uM after 72 hrs by MTT or MTS assay relative to control. It counts as functional. The conditions noted are these: for inhibition at 5 µM: HT-1080, 72 h.
In data set [16] the test system is SK-OV-3. The experiment in a line: Inhibition of cell proliferation in human SKOV3 cells at 5 uM after 72 hrs by MTT or MTS assay relative to control. The conditions noted are these: SK-OV-3, 72 h. The data set is classed as functional.
Data set [17] is described as follows: Drug uptake in human HT1080 cells at 5 uM after 3 hrs by flow cytometry. The data set is classed as ADME, cell-based. The following applies: ht-1080, 3 h. Put shortly: (§3)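 Adherent cells were plated at 5×10^4 per well in serum-free medium and left overnight, then exposed to 5 μM compound for 3 h at 37 °C, with untreated cells as control. Cells were washed with DPBS, trypsinised for 5 min and washed twice. Flow cytometry read the Texas Red channel, giving the mean fluorescence of 10,000 cells, in triplicate.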

Data set [18] in a line: Drug uptake in human SKOV3 cells at 5 uM after 3 hrs by flow cytometry. It counts as ADME, cell-based. The conditions noted are these: sk-ov-3, 3 h. The procedure, abridged:
as §3

Data set [19] in a line: Inhibition of cell proliferation in HEK293 cells at 5 uM after 72 hrs by MTT or MTS assay relative to control. The data set is classed as cell-based. The conditions noted are these: human. The procedure, abridged:
as §1

Data set [20] in a line: Drug uptake in HEK293 cells at 50 uM after 3 hrs by flow cytometry. It counts as ADME, cell-based. The following applies: human, hek293, 3 h.
Data set [21] in a line: Drug uptake in human CCRF-CEM cells at 50 uM after 3 hrs by flow cytometry. The data set is classed as ADME, cell-based.

With `N=C(N)NCCC[C@@H]1NC(=O)[C@H](CS)NC(=O)[C@H](CCCNC(=N)N)NC(=O)[C@H](Cc2c[nH]c3ccccc23)NC(=O)[C@H](CCCNC(=N)N)NC(=O)[C@H](Cc2c[nH]c3ccccc23)NC(=O)[C@H](CCCCNC(=O)CCN)NC(=O)[C@H](Cc2c[nH]c3ccccc23)NC(=O)[C@H](CCCNC(=N)N)NC(=O)[C@H](Cc2c[nH]c3ccccc23)NC1=O` (cyclo(CRWRWK(βAla)WRWR)), the inhibition entry in the data set on HT-1080 [1], in the data set on CCRF-CEM [2] and in the data set on CCRF-CEM [3] was “inactive” throughout.

For `COc1cccc2c1C(=O)c1c(O)c3c(c(O)c1C2=O)C[C@@](O)(C(=O)CO)C[C@@H]3O[C@H]1C[C@H](NC(=N)CCCSSC[C@@H]2NC(=O)[C@H](CCCNC(=N)N)NC(=O)[C@H](Cc3c[nH]c4ccccc34)NC(=O)[C@H](CCCNC(=N)N)NC(=O)[C@H](Cc3c[nH]c4ccccc34)NC(=O)[C@H](CCCCNC(=O)CCN)NC(=O)[C@H](Cc3c[nH]c4ccccc34)NC(=O)[C@H](CCCNC(=N)N)NC(=O)[C@H](Cc3c[nH]c4ccccc34)NC(=O)[C@H](CCCNC(=N)N)NC2=O)[C@H](O)[C@H](C)O1` (cyclo(C(Doxorubicin(Traut))RWRWK(βAla)WRWR)), the Drug uptake result in data set [4], in data set [5], in data set [6], in [7], in data set [8] and in data set [9] was “Active” each time. Moreover, the viability at 72 h, 5 µM in data set [10] is 71%. The “fold change (FC)” value with C2C12 [11] amounted to 1.05. In the data set on C2C12 [12], the Activity entry is reported as “Non-Toxic”.

In the case of `COc1cccc2c1C(=O)c1c(O)c3c(c(O)c1C2=O)C[C@@](O)(C(=O)CO)C[C@@H]3O[C@H]1C[C@H](N)[C@H](O)[C@H](C)O1` [DOXORUBICIN], in data set [13], the inhibition at 24 h, 5 µM stood at 57%. The inhibition at 5 µM with HT-1080 [1] was 66%; in the data set on SK-OV-3 [14] it was 66 to 76%; with CCRF-CEM [2] it was 45%; with SK-OV-3 [16], 51%; in the data set with CCRF-CEM [3], 69%. The inhibition entry in the data set with HT-1080 [15] was “inactive”. Moreover, the Drug uptake result in data set [17], in data set [18], in data set [6], in data set [7], in [8] and in [9] was “Active” in each case. Moreover, the viability at 72 h, 5 µM in [10] came out at 28.6%. For the same molecule, the “fold change (FC)” value is 1.09 in the data set on C2C12 [11] and 3.48 in the data set with C2C12 [12].

Regarding `COc1cccc2c1C(=O)c1c(O)c3c(c(O)c1C2=O)C[C@@](O)(C(=O)CO)C[C@@H]3O[C@H]1C[C@H](NC(=N)CCCS)[C@H](O)[C@H](C)O1`, in data set [13], the inhibition at 24 h, 5 µM was 61%. Moreover, the inhibition at 5 µM stood at 62% in the data set on HT-1080 [1]; 48% in the data set on CCRF-CEM [2]; 68% in the data set with HT-1080 [15]; 42% in the data set on SK-OV-3 [16]; 73% with CCRF-CEM [3]. This molecule also displayed an inhibition at 72 h, 5 µM in data set [19] of 64%. For the same molecule, the Drug uptake result in [6], in data set [7], in data set [8] and in [9] was “Active” in each case.

In data set [13], `COc1cccc2c1C(=O)c1c(O)c3c(c(O)c1C2=O)C[C@@](O)(C(=O)CO)C[C@@H]3O[C@H]1C[C@H](NC(=N)CCCSSc2ccccn2)[C@H](O)[C@H](C)O1` displayed an inhibition at 24 h, 5 µM of 66%. Further, the inhibition at 5 µM in the data set with HT-1080 [1] was 80%; in the data set with SK-OV-3 [14], 72%; with CCRF-CEM [2], 46%; in the data set on HT-1080 [15], 68%; in the data set with SK-OV-3 [16], 39%; with CCRF-CEM [3], 73%. For the same molecule, the inhibition at 72 h, 5 µM in data set [19] is 60%. Also, the Drug uptake entry in [20], in [4], in [21], in data set [6], in data set [7] and in [8] was “Active” throughout. Further, the Drug uptake entry in data set [9] is on record as “Active”.
